Source: ChEMBL document CHEMBL5500359, “Identification of a new bisindolinone arresting IGROV1 cells proliferation” (Eur J Med Chem, 2024)
Activity calls are given as the source filed them. The rule behind the calls is not given here.

Key:
[1] = system: Colon carcinoma cell; assay: Cytotoxicity against human Colon carcinoma cells incubated for 48 hrs by SRB assay; format: functional
Summary of the method: (§1)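 NCI-60 five-concentration screen: lines seeded 5×10^3–4×10^4 cells/well depending on line; compound diluted in fresh medium at scalar concentrations 0–100 or 0–1000 μM; 48 h exposure, in situ fixation, sulforhodamine B protein staining, optical density read; GI50, TGI and LC50 per NCI procedures; panel mean = mean graph midpoint.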

[2] = Cytotoxicity against human Leukemia cancer cells incubated for 48 hrs by SRB assay; format: functional; conditions: Leukemia cell, read-out: LC50 (the source's name)
Summary of the method: (§2)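 NCI DTP five-concentration screen. Cells were seeded at 5 × 10³–4 × 10⁴ cells/well, depending on the line. Compounds were diluted in fresh medium and added at scalar concentrations over 0–1000 µM or 0–100 µM. After 48 h the cells were fixed in situ, stained with sulforhodamine B, and optical density was read. GI50, TGI and LC50 were derived by NCI procedures, and the panel mean is the mean graph midpoint.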

[3] = system: Renal cancer cell line; assay: Cytostatic activity against human Renal cancer cells incubated for 48 hrs by SRB assay; format: functional; summary of the method: as §1
[4] = system: Ovarian cancer cell line; assay: Cytostatic activity against human Ovarian cancer cells incubated for 48 hrs by SRB assay; format: functional; summary of the method: as §1
[5] = system: Melanoma cell line; assay: […] against human Melanoma cells incubated for 48 hrs by SRB assay; format: functional; conditions: read-out: LC50 (the source's name); summary of the method: as §2
[6] = system: Colon carcinoma cell; assay: Cytostatic activity against human Colon carcinoma cells incubated for 48 hrs by SRB assay; format: functional; summary of the method: as §1
[7] = Cytostatic activity against human Leukemia cancer cells incubated for 48 hrs by SRB assay; format: functional, Leukemia cell; summary of the method: as §1
[8] = system: Renal cancer cell line; assay: Cell growth inhibition of human Renal cancer cells incubated for 48 hrs by SRB assay; format: functional; summary of the method: as §1
[9] = system: Melanoma cell line; assay: Cell growth inhibition of human Melanoma cells incubated for 48 hrs by SRB assay; format: functional; summary of the method: as §1
[10] = system: CNS carcinoma cell; assay: Cell growth inhibition of human CNS carcinoma cells incubated for 48 hrs by SRB assay; format: functional; summary of the method: as §1
[11] = Cell growth inhibition of human Leukemia cancer cells incubated for 48 hrs by SRB assay; format: functional; summary of the method: as §1
[12] = system: NSCLC; assay: Cell growth inhibition of human NSCLC cells incubated for 48 hrs by SRB assay; format: functional; summary of the method: as §1
[13] = system: IGROV-1; assay: Cytotoxicity against human IGROV-1 cells assessed as reduction in cell viability incubated for 24 hrs by MTT assay; format: functional, cell-based; conditions: IGROV-1, 24 h
Summary of the method: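 IGROV1 and HDFa in RPMI 1640 + 10% FCS, 2 mM glutamine, 37 °C, 5% CO2; seeded 1.5×10^4/well, after 24 h exposed 24 h to 0.010–500 μM (DMSO ≤0.1%). MTT 0.2 mg/mL in PBS 2 h at 37 °C, absorbance 570 nm; IC50 from dose-response, three independent experiments each in triplicate; SI = HDFa IC50/IGROV1 IC50.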

[14] = system: IGROV-1; assay: Antiproliferative activity against human IGROV-1 cells assessed as doubling time at 5 uM incubated for 24 to 48 hrs (reference value: 23.9 +/- 2.4 hrs); format: functional; conditions: time 24-48 hrs
Summary of the method: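 Quantitative phase imaging on IGROV1 seeded 4×10^3/well, 24 h later given 5 μM (six replicates; DMSO ≤0.1% final). Images hourly for 2 days at 37 °C, 5% CO2. Cell count and confluence normalized to experiment start; doubling time derived from growth.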

[15] = system: IGROV-1; assay: Anti-motility activity in human IGROV-1 cells assessed as decrease in cell velocity at 5 uM incubated for 24 hrs; format: functional, cell-based
Summary of the method: (§3)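 Livecyte quantitative phase imaging, label-free single-cell tracking; IGROV1 seeded 4×10^3/well, treated after 24 h with 5 μM in six replicates; frames every 60 min for 2 days, 10× objective, 37 °C, 5% CO2. Each cell tracked for displacement, instantaneous velocity and directionality.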

[16] = system: IGROV-1; assay: Effect on directionality of human IGROV-1 cells at 5 uM incubated for 24 hrs; format: functional, cell-based; summary of the method: as §3
[17] = Upregulation of histone H4 acetylation in human IGROV-1 cells incubated for 6 hrs by Western blot analysis relative to control; format: functional
Summary of the method: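 IGROV1 seeded 1.5×10^4 cells/cm², after 48 h exposed 6 h to 5 μM final; histones acid-extracted (0.4 N H2SO4) from nuclei isolated with 10 mM butyrate washes, acetone-precipitated, 15% SDS-PAGE, blotted with anti-acetyl-lysine; densitometry normalized to histone H1, percent of vehicle, mean ± SD of three experiments.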

[18] = system: IGROV-1; assay: Downregulation of CCND1 mRNA level in human IGROV-1 cells at 5 uM incubated for 6 hrs by RT-PCR analysis; format: functional, cell-based
Summary of the method: (§4)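 IGROV1 given 5 μM versus vehicle; RNA extracted by spin column, reverse transcribed, CCND1, CDKN1A and ITAG5 transcripts quantified by qRT-PCR as fold change versus vehicle; at least triplicate, Student's t-test, p<0.05.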

[19] = system: IGROV-1; assay: Downregulation of ITAG5 mRNA level in human IGROV-1 cells at 5 uM incubated for 6 hrs by RT-PCR analysis; format: functional, cell-based; summary of the method: as §4
[20] = system: IGROV-1; assay: Downregulation of CCND1 level in human IGROV-1 cells at 5 uM incubated for 6 hrs by Western blot analysis; format: functional, cell-based
Summary of the method: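 IGROV1 exposed to 5 μM; RIPA lysates at 4 °C, protein quantified, SDS-PAGE (12.5% or 7.5%), nitrocellulose blot probed overnight at 4 °C for cyclin D1 or α5 integrin subunit; densitometry normalized to α-tubulin, percent of vehicle, mean ± SD of three experiments.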

[21] = system: IGROV-1; assay: Effect on p21 level in human IGROV-1 cells at 5 uM incubated for 6 hrs by Western blot analysis; format: functional, cell-based
[22] = system: IGROV-1; assay: Induction of DNA damage in human IGROV-1 cells assessed as increase in gamma-H2AX phosphorylation at 5 uM pretreated for 24 hrs followed by UV exposure for 6 hrs by Western blot analysis; format: functional, cell-based; conditions: time 30.0 hrs
Summary of the method: (§5)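 IGROV1 pretreated 24 h with 5 μM, then UV-irradiated with a 7.5 W lamp for 3 min; UV alone as positive control. Cyclin D1 and RAD51 by RIPA-lysate Western blot normalized to α-tubulin; γH2AX by acid-extracted histone blot normalized to H1; percent of vehicle, mean ± SD, three experiments.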

[23] = system: IGROV-1; assay: Downregulation of CCND1 mRNA level in human IGROV-1 cells at 5 uM pretreated for 24 hrs followed by UV exposure for 6 hrs by qRT-PCR analysis; format: functional, cell-based; conditions: time 30.0 hrs
Summary of the method: (§6)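 IGROV1 pretreated 24 h with 5 μM then UV-irradiated (7.5 W lamp, 3 min); CCND1 and RAD51 mRNA by qRT-PCR after column RNA extraction and reverse transcription, fold change versus vehicle; at least triplicate, Student's t-test.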

[24] = system: IGROV-1; assay: Downregulation of RAD51 mRNA level in human IGROV-1 cells at 5 uM pretreated for 24 hrs followed by UV exposure for 6 hrs by qRT-PCR analysis; format: functional, cell-based; conditions: time 30.0 hrs; summary of the method: as §6
[25] = system: IGROV-1; assay: Downregulation of CCND1 level in human IGROV-1 cells at 5 uM pretreated for 24 hrs followed by UV exposure for 6 hrs by Western blot analysis; format: functional, cell-based; conditions: time 30.0 hrs; summary of the method: as §5
[26] = system: IGROV-1; assay: Downregulation of RAD51 level in human IGROV-1 cells at 5 uM pretreated for 24 hrs followed by UV exposure for 6 hrs by Western blot analysis; format: functional, cell-based; conditions: time 30.0 hrs; summary of the method: as §5
[27] = system: HDFa (Homo sapiens); assay: Antiproliferative activity against human HDFa cells assessed as doubling time at 5 uM measured after 48 hrs (reference value: 35 hrs)

For `CC(C)(C)c1cc(/C=C2/C(=O)Nc3cc(Cl)ccc32)c(O)c(/C=C2/C(=O)Nc3cc(Cl)ccc32)c1`, which GI [1] is on record?
Its GI is 37.15 µM.

And the CC50 [2]?
Its CC50 is 97.7 µM.

What about the GI [3] of the same molecule?
The GI was 11.22 µM.

And the TGI [4]?
Its TGI is 10 µM.

And the CC50 [5]?
The CC50 was 8.51 µM.

And the TGI [6]?
The TGI was 13.2 µM.

What about the GI [7] of the same molecule?
The GI was 18.62 µM.

What about the GI50 [8] of the same molecule?
Its GI50 is 2.69 µM.

What about the GI [9] of the same molecule?
The GI was 2.82 µM.

And the GI50 [10]?
The GI50 was 2.75 µM.

And the GI50 [11]?
The GI50 was 2.45 µM.

And the GI [12]?
Its GI is 3.63 µM.

What about the IC50 [13] of the same molecule?
Its IC50 is 6.06 µM.

And the Time [14]?
The Time was 113.3 h.

And the Activity [15]?
Its Activity is “Active”.

And the Activity [16]?
Its Activity is “inactive”.

And the Activity [17]?
Its Activity is 68.5%.

And the Activity [18]?
The Activity was “Active”.

And the Activity [19]?
Its Activity is “Active”.

And the Activity [20]?
The Activity was “Active”.

And the Activity [21]?
The Activity was “inactive”.

And the Activity [22]?
Its Activity is “Active”.

And the Activity [23]?
The Activity was “Active”.

What about the Activity [24] of the same molecule?
Its Activity is “Active”.

And the Activity [25]?
Its Activity is “Active”.

And the Activity [26]?
The Activity was “Active”.

What about the Time [27] of the same molecule?
The Time was 56 h.
